The source made the active and inactive calls. The calls are words filed in the database; no cut-off is given here.
Tests used:
B16-F10 [1] = test: Antitumor activity against mouse B16-F10 cells implanted in BDF1 mouse assessed as tumor growth inhibition at 50 mg/kg, po administered on day 0,3 and 7 measured after 14 days; type: functional; conditions: B16-F10, 336 h, time 14 day, read-out: TGI
Method in brief: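 Male BDF1 mice given 5 × 10^5 B16F10 melanoma cells subcutaneously; dosing began 7 days after inoculation (day 0) in random groups of seven. Tumours were measured by calipers, with TV = (L × W²)/2 and RTV = TVn/TV0. T/C% on day 14 = 100 × mean RTV treated / mean RTV control. Body weight was also recorded.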

[2] = Growth inhibition of human HBC4 cells measured after 48 hrs by sulforhodamine B assay; type: functional
Method in brief: (§1)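 JFCR39 panel lines were grown in RPMI 1640 with 5% FBS, penicillin and streptomycin at 37 °C in 5% CO2. After 48 h of drug exposure, total cellular protein was measured by sulforhodamine B staining. GI50 was calculated by a previously described method.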

[3] = Growth inhibition of human BSY1 cells measured after 48 hrs by sulforhodamine B assay; type: functional; conditions: BSY-1; method in brief: as §1
[4] = Growth inhibition of human HBC5 cells measured after 48 hrs by sulforhodamine B assay; type: functional; method in brief: as §1
MDA-MB-231 = test: Growth inhibition of human MDA-MB-231 cells measured after 48 hrs by sulforhodamine B assay; type: functional; method in brief: as §1
U-251 = test: Growth inhibition of human U-251 cells measured after 48 hrs by sulforhodamine B assay; type: functional; method in brief: as §1
SF-268 = test: Growth inhibition of human SF-268 cells measured after 48 hrs by sulforhodamine B assay; type: functional; method in brief: as §1
SF-295 = test: Growth inhibition of human SF-295 cells measured after 48 hrs by sulforhodamine B assay; type: functional; method in brief: as §1
SF-539 = test: Growth inhibition of human SF-539 cells measured after 48 hrs by sulforhodamine B assay; type: functional; method in brief: as §1
SNB-75 = test: Growth inhibition of human SNB-75 cells measured after 48 hrs by sulforhodamine B assay; type: functional; method in brief: as §1
SNB-78 = test: Growth inhibition of human SNB-78 cells measured after 48 hrs by sulforhodamine B assay; type: functional; method in brief: as §1
HCC 2998 = test: Growth inhibition of human HCC 2998 cells measured after 48 hrs by sulforhodamine B assay; type: functional; method in brief: as §1
KM12 = test: Growth inhibition of human KM12 cells measured after 48 hrs by sulforhodamine B assay; type: functional; method in brief: as §1
HT-29 = test: Growth inhibition of human HT-29 cells measured after 48 hrs by sulforhodamine B assay; type: functional; method in brief: as §1
HCT-15 = test: Growth inhibition of human HCT-15 cells measured after 48 hrs by sulforhodamine B assay; type: functional; method in brief: as §1
HCT-116 = test: Growth inhibition of human HCT-116 cells measured after 48 hrs by sulforhodamine B assay; type: functional; method in brief: as §1
NCI-H23 = test: Growth inhibition of human NCI-H23 cells measured after 48 hrs by sulforhodamine B assay; type: functional; method in brief: as §1
NCI-H226 = test: Growth inhibition of human NCI-H226 cells measured after 48 hrs by sulforhodamine B assay; type: functional; method in brief: as §1
NCI-H522 = test: Growth inhibition of human NCI-H522 cells measured after 48 hrs by sulforhodamine B assay; type: functional; method in brief: as §1
NCI-H460 = test: Growth inhibition of human NCI-H460 cells measured after 48 hrs by sulforhodamine B assay; type: functional; method in brief: as §1
A549 [5] = test: Growth inhibition of human A549 cells measured after 48 hrs by sulforhodamine B assay; type: functional; method in brief: as §1
DMS-273 = test: Growth inhibition of human DMS-273 cells measured after 48 hrs by sulforhodamine B assay; type: functional; method in brief: as §1
DMS-114 = test: Growth inhibition of human DMS-114 cells measured after 48 hrs by sulforhodamine B assay; type: functional; method in brief: as §1
LOX IMVI = test: Growth inhibition of human LOX IMVI cells measured after 48 hrs by sulforhodamine B assay; type: functional; method in brief: as §1
OVCAR-3 = test: Growth inhibition of human OVCAR-3 cells measured after 48 hrs by sulforhodamine B assay; type: functional; method in brief: as §1
OVCAR-4 = test: Growth inhibition of human OVCAR-4 cells measured after 48 hrs by sulforhodamine B assay; type: functional; method in brief: as §1
OVCAR-5 = test: Growth inhibition of human OVCAR-5 cells measured after 48 hrs by sulforhodamine B assay; type: functional; method in brief: as §1
OVCAR-8 = test: Growth inhibition of human OVCAR-8 cells measured after 48 hrs by sulforhodamine B assay; type: functional; method in brief: as §1
SK-OV-3 = test: Growth inhibition of human SK-OV-3 cells measured after 48 hrs by sulforhodamine B assay; type: functional; method in brief: as §1
RXF 631 = test: Growth inhibition of human RXF 631 cells measured after 48 hrs by sulforhodamine B assay; type: functional; method in brief: as §1
ACHN = test: Growth inhibition of human ACHN cells measured after 48 hrs by sulforhodamine B assay; type: functional; method in brief: as §1
St-4 = test: Growth inhibition of human St-4 cells measured after 48 hrs by sulforhodamine B assay; type: functional; method in brief: as §1
MKN-1 = test: Growth inhibition of human MKN-1 cells measured after 48 hrs by sulforhodamine B assay; type: functional; method in brief: as §1
MKN-7 = test: Growth inhibition of human MKN-7 cells measured after 48 hrs by sulforhodamine B assay; type: functional; method in brief: as §1
MKN-28 = test: Growth inhibition of human MKN-28 cells measured after 48 hrs by sulforhodamine B assay; type: functional; method in brief: as §1
MKN-45 = test: Growth inhibition of human MKN-45 cells measured after 48 hrs by sulforhodamine B assay; type: functional; method in brief: as §1
MKN-74 = test: Growth inhibition of human MKN74 cells measured after 48 hrs by sulforhodamine B assay; type: functional; method in brief: as §1
DU-145 = test: Growth inhibition of human DU-145 cells measured after 48 hrs by sulforhodamine B assay; type: functional; method in brief: as §1
PC-3 = test: Growth inhibition of human PC-3 cells measured after 48 hrs by sulforhodamine B assay; type: functional; method in brief: as §1
[6] = Inhibition of PI3K in human A549 cell lysate preincubated with compound for 5 mins followed by [gamma-32p]-ATP addition measured after 20 mins by immunoprecipitation based liquid scintillation spectroscopic analysis; type: subcellular
Method in brief: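 PI3K immunoprecipitated with anti-p85 polyclonal antibody and protein G–agarose from A549 lysate (2–4 mg/mL protein), washed, suspended in buffer C (100 mM NaCl, 20 mM Tris pH 7.5) with 200 μg/mL phosphatidylinositol; compound preincubated 5 min at 25 °C; reaction started with [γ-32P]ATP (20 μM final) and 20 mM MgCl2, run 20 min at 25 °C; PI3P separated by TLC, counted by scintillation; activity as % of no-compound cpm.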

[7] = Residual PI3K activity in human A549 cell lysate at 1 uM preincubated with compound for 5 mins followed by [gamma-32p]-ATP addition measured after 20 mins by immunoprecipitation based liquid scintillation spectroscopic analysis relative to control; conditions: A549, 25 min
A549 [8] = test: Irreversible inhibition of PI3K in human A549 cell lysate at 1 uM preincubated with compound for 5 mins followed by [gamma-32p]-ATP addition measured after 20 mins by immunoprecipitation based liquid scintillation spectroscopic analysis; type: subcellular; conditions: time 25.0 min
Method in brief: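 Class Ia PI3K was immunoprecipitated with anti-p85 antibody from A549 lysate and preincubated 5 min with compound at 1 μM. The mix was split: one aliquot washed four times (100 mM NaCl, 20 mM Tris pH 7.5), the other unwashed. Each aliquot was assayed with phosphatidylinositol 200 μg/mL, [γ-32P]ATP 20 μM final and MgCl2 20 mM final, 25 °C for 20 min. PI3P was separated by TLC, scraped and counted by scintillation, expressed as % of no-compound cpm.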

B16-F10 [9] = test: Antitumor activity against mouse B16-F10 cells implanted in BDF1 mouse assessed as tumor size relative to control (T/C) at 12 mg/kg, iv administered on day 0 measured after 14 days; conditions: 336 h
B16-F10 [10] = test: Antitumor activity against mouse B16-F10 cells implanted in BDF1 mouse assessed as tumor size relative to control (T/C) at 100 mg/kg, iv administered on day 0,3 and 7 measured after 14 days; conditions: 336 h

Work on O=c1[nH]cc(F)c(=O)[nH]1 [FLUOROURACIL] yielded an inhibition in vivo at 50 mg/kg (B16-F10 [1]) of 68.3%.
With O=c1cc(N2CCOCC2)oc2c(-c3ccccc3)cccc12 [LY-294002] the GI50 [2] was 8.71 µM, the GI50 [3] was 5.01 µM and the GI50 [4] was 3.98 µM. It also gave a GI50 (MDA-MB-231) of 5.37 µM, a GI50 (U-251) of 15.5 µM and a GI50 (SF-268) of 6.61 µM. The GI50 (SF-295) was 3.24 µM, the GI50 (SF-539) was 3.09 µM and the GI50 (SNB-75) was 2.57 µM. The GI50 (SNB-78) was 2.57 µM, the GI50 (HCC 2998) was 10.5 µM and the GI50 (KM12) was 15.5 µM. The GI50 (HT-29) was 15.1 µM, the GI50 (HCT-15) was 9.77 µM and the GI50 (HCT-116) was 15.1 µM. The GI50 (NCI-H23) was 16.6 µM, the GI50 (NCI-H226) was 4.37 µM and the GI50 (NCI-H522) was 3.24 µM. The GI50 (NCI-H460) was 17 µM, the GI50 (A549 [5]) was 6.03 µM and the GI50 (DMS-273) was 6.03 µM. For the same molecule, the GI50 (DMS-114) was 2.95 µM, the GI50 (LOX IMVI) was 6.17 µM and the GI50 (OVCAR-3) was 5.75 µM. It also gave a GI50 (OVCAR-4) of 4.27 µM, a GI50 (OVCAR-5) of 8.13 µM and a GI50 (OVCAR-8) of 10 µM. The GI50 (SK-OV-3) was 14.1 µM, the GI50 (RXF 631) was 5.5 µM and the GI50 (ACHN) was 10 µM. The GI50 (St-4) was 20.9 µM, the GI50 (MKN-1) was 10.5 µM and the GI50 (MKN-7) was 24 µM. It also gave a GI50 (MKN-28) of 24.5 µM, a GI50 (MKN-45) of 7.08 µM and a GI50 (MKN-74) of 18.2 µM. For the same molecule, the GI50 (DU-145) was 10 µM, the GI50 (PC-3) was 1.78 µM and the IC50 [6] was 0.79 µM. For the same molecule, the level, % of control at 1 µM [7] was 44.6%.
In the case of COC[C@H]1OC(=O)c2coc3c2[C@@]1(C)C1=C(C3=O)[C@@H]2CCC(=O)[C@@]2(C)C[C@H]1OC(C)=O [WORTMANNIN], the IC50 [6] is reported as 0.011 µM and the inhibition (A549 [8]) is reported as “Active”.
For COc1cccc2c1C(=O)c1c(O)c3c(c(O)c1C2=O)C[C@@](O)(C(=O)CO)C[C@@H]3O[C@H]1C[C@H](N)[C@H](O)[C@H](C)O1 [DOXORUBICIN], the T/C at 12 mg/kg (B16-F10 [9]) was 24%.
With CCc1c2c(nc3ccc(OC(=O)N4CCC(N5CCCCC5)CC4)cc13)-c1cc3c(c(=O)n1C2)COC(=O)[C@]3(O)CC [IRINOTECAN] the T/C at 100 mg/kg (B16-F10 [10]) was 96%.
